Reference: ChEMBL document CHEMBL1671788, “Discovery, synthesis, and structure-activity relationship development of a series of N-(4-acetamido)phenylpicolinamides as positive allosteric modulators of metabotropic glutamate receptor 4 (mGlu(4)) with CNS exposure in rats” (J Med Chem, 2011)

Key:
[1] = biological target: Metabotropic glutamate receptor 4 (Rattus norvegicus) (UniProt P31423); test: Positive allosteric modulation of rat mGluR4 expressed in CHO cells coexpressing Gqi5 assessed as calcium mobilization relative to PHCCC; assay type: functional, cell-based
[2] = biological target: T1, Metabotropic glutamate receptor 4 (Homo sapiens, UniProt Q14833); test: Positive allosteric modulation of human mGluR4 expressed in CHO cells coexpressing Gqi5 assessed as calcium mobilization relative to PHCCC; assay type: functional, cell-based
How it was run: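 CHO cells stably expressing human mGlu4 with Gqi5 were plated at 30,000 cells/well and grown overnight. Cells were loaded with 1 µM Fluo-4 AM for 45 min at 37 °C in HBSS/HEPES/2.5 mM probenecid buffer. […] Ca2+ fluorescence was read (ex 470, em 540 nm). Curves were fitted with a four-parameter logistic; ≥3 independent runs in triplicate.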

[3] = biological target: Metabotropic glutamate receptor 4 (Rattus norvegicus, UniProt P31423); test: Positive allosteric modulation of rat mGluR4 expressed in CHO cells coexpressing Gqi5 assessed as calcium mobilization; assay type: functional, cell-based
[4] = biological target: T1, Metabotropic glutamate receptor 4; test: Positive allosteric modulation of human mGluR4 expressed in CHO cells coexpressing Gqi5 assessed as calcium mobilization; assay type: functional, cell-based
[5] = biological target: Metabotropic glutamate receptor 4 (Rattus norvegicus) (UniProt P31423); test: Positive allosteric modulation of rat mGluR4 expressed in CHO cells coexpressing Gqi5 assessed as potentiation of glutamate-induced calcium mobilization; assay type: functional, cell-based
Cytochrome P450 1A2 = biological target: T2, Cytochrome P450 1A2 (Homo sapiens, UniProt P05177); test: Inhibition of human CYP1A2
T2 sequence (P05177 whole entry): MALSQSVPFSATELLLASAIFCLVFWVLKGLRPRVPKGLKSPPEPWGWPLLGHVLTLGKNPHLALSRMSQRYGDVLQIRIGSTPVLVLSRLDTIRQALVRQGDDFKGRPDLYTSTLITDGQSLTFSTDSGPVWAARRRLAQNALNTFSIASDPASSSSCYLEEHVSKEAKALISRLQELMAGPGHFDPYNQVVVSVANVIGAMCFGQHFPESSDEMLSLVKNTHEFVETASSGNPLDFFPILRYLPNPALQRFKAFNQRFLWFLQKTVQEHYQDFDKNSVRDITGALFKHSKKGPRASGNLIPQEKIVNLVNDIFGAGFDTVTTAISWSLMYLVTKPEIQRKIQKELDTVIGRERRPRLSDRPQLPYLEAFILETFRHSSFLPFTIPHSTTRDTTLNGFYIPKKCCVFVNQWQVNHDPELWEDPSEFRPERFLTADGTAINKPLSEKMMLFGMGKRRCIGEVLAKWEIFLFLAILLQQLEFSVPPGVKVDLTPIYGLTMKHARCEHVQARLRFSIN
How it was run: (§1)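 Human liver microsomes (final 0.1 mg/mL) in 0.1 M potassium phosphate, pH 7.4, with a probe cocktail: phenacetin 10 µM (1A2), diclofenac 5 µM (2C9), dextromethorphan 5 µM (2D6) and midazolam 2 µM (3A4). Compound at 100 nM–30 µM final, in duplicate, preincubated 15 min at 37 °C. NADPH (1 mM) reaction ran 8 min, was quenched with cold acetonitrile, and read by LC/MS/MS (MRM). IC50 determined.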

[6] = Plasma protein binding in Sprague-Dawley rat; assay type: ADME, cell-free; details: read-out: PPB
How it was run: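 Equilibrium dialysis of compound spiked into rat plasma against 25 mM phosphate buffer, pH 7.4. Dialysis ran 4 h at 37 °C with shaking. Both chambers were matrix-matched, extracted with cold acetonitrile and quantified by LC/MS/MS. Triplicate within one plate.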

Plasma [7] = test: Cmax in Sprague-Dawley rat plasma at 10 mg/kg, sc; assay type: ADME, organism-based; parameters: dose 10 mg/kg, route subcutaneous; details: in vivo
How it was run: (§2)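 Rats dosed subcutaneously at 10 mg/kg as a 10% tween 80 microsuspension. […] In vivo samples were quantified by LC/MS/MS (ESI, positive-mode MRM) after gradient elution on a C18 column.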

in vivo = details: Sprague-Dawley, rat, sc, 10 mg/kg
[8] = AUC in Sprague-Dawley rat plasma at 10 mg/kg, sc; assay type: ADME, organism-based; parameters: dose 10 mg/kg, route subcutaneous
Cytochrome P450 2C9 = Cytochrome P450 2C9 (Homo sapiens, UniProt P11712); test: Inhibition of human CYP2C9; how it was run: as §1
[9] = Cmax in Sprague-Dawley rat brain at 10 mg/kg, sc; assay type: ADME, organism-based; parameters: dose 10 mg/kg, route subcutaneous; how it was run: as §2
Cytochrome P450 2D6 = Cytochrome P450 2D6 (Homo sapiens, UniProt P10635); test: Inhibition of human CYP2D6; how it was run: as §1
Cytochrome P450 3A4 = Cytochrome P450 3A4 (Homo sapiens, UniProt P08684); test: Inhibition of human CYP3A4; how it was run: as §1
Plasma [10] = test: AUC in Sprague-Dawley rat brain at 10 mg/kg, sc; assay type: ADME, organism-based; parameters: dose 10 mg/kg, route subcutaneous; details: in vivo

Sequence of Metabotropic glutamate receptor 4 (Rattus norvegicus) (P31423 whole entry): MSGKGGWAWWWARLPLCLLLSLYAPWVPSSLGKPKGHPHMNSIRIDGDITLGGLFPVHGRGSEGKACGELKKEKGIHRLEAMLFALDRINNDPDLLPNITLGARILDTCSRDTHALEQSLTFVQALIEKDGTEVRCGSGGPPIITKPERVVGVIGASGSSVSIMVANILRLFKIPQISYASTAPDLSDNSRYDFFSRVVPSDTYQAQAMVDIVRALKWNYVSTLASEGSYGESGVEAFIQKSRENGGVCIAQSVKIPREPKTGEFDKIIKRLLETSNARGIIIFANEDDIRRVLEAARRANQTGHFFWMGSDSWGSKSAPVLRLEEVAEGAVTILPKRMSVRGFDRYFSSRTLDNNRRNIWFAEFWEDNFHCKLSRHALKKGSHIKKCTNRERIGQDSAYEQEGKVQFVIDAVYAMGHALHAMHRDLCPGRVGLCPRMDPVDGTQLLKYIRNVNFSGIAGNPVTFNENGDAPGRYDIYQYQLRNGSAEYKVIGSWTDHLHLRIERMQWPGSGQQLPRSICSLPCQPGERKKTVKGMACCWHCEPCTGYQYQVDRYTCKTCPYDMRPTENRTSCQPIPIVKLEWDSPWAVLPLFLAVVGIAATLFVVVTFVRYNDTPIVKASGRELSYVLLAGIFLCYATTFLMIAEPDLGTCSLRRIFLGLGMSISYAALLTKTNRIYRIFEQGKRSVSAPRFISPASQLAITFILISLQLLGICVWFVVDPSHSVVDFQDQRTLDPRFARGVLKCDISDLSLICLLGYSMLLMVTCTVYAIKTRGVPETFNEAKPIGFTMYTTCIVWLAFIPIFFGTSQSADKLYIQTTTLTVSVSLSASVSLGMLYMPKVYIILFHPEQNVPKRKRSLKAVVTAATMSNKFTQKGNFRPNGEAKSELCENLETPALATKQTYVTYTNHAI
Sequence of Metabotropic glutamate receptor 4 (Rattus norvegicus, UniProt P31423) (P31423 whole entry): as above
T1 sequence (Q14833 whole entry): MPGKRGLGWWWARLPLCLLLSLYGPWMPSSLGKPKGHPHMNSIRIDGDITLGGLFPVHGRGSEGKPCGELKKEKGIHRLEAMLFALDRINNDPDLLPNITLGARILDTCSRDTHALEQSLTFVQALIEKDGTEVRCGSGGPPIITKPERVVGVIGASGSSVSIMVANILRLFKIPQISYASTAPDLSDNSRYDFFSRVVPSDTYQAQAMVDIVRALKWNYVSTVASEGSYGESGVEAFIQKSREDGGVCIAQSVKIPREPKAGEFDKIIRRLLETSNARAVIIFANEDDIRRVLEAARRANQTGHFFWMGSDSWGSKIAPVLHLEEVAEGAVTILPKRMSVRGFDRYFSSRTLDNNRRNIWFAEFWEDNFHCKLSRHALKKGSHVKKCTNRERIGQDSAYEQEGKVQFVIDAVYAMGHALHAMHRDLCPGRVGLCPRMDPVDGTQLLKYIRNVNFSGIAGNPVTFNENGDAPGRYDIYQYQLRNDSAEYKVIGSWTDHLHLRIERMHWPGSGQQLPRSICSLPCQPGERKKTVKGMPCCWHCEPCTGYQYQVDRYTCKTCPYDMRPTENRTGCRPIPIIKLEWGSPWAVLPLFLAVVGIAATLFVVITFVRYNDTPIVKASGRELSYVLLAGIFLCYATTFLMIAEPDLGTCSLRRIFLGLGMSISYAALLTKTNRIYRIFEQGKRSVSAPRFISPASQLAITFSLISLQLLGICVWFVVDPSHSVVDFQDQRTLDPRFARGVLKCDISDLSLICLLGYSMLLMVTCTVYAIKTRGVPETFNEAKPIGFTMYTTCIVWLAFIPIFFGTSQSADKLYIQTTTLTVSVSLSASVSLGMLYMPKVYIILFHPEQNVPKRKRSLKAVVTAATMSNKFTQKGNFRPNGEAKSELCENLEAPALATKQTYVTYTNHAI
Sequence of Cytochrome P450 2C9 (P11712 whole entry): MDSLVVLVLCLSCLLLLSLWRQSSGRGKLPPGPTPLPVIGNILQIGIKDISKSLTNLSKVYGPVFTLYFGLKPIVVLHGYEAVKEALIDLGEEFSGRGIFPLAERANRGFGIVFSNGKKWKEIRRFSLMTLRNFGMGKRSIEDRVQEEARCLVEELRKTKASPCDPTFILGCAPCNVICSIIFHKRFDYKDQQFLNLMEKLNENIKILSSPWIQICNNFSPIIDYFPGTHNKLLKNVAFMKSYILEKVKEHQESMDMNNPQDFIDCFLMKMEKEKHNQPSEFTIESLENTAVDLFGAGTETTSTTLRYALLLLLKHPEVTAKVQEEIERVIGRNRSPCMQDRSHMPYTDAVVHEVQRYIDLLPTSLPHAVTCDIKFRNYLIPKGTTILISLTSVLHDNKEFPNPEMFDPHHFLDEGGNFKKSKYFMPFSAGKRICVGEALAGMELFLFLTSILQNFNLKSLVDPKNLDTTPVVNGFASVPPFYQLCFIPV
Sequence of Cytochrome P450 3A4 (P08684 whole entry): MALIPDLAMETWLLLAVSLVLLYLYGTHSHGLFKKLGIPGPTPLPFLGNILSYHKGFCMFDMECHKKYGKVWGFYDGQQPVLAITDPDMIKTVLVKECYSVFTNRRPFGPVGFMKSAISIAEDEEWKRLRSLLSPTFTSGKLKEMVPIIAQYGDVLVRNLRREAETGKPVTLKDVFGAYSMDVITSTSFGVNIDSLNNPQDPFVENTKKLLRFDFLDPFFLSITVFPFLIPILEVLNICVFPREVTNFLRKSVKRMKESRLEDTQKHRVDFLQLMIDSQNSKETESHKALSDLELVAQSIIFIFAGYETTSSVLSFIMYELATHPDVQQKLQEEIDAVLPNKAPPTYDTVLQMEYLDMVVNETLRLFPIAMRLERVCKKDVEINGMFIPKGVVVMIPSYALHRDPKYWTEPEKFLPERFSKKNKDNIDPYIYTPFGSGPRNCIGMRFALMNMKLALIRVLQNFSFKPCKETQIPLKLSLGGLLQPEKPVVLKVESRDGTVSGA
Sequence of Cytochrome P450 2D6 (P10635 whole entry): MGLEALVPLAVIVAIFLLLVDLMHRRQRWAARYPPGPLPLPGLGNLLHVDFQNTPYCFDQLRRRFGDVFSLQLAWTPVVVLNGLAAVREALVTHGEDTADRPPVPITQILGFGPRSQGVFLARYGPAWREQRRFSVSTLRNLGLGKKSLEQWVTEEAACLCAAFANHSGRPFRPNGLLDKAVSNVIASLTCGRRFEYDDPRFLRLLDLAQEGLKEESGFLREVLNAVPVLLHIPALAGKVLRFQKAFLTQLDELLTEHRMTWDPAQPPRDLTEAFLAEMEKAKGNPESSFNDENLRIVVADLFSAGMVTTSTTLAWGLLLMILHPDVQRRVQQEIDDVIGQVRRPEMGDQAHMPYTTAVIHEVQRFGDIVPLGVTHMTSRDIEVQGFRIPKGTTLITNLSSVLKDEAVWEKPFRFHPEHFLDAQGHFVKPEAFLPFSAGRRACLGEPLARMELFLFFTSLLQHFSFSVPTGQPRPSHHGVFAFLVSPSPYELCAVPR

| SMILES | Activity [1] | Activity [2] | EC50 ([3]; read-out: EC50) | EC50 ([4]; read-out: EC50) | other results |
| --- | --- | --- | --- | --- | --- |
| O=C(Nc1ccc2c(ccn2C(=O)c2ccccn2)c1)c1ccccc1Cl | 17.6% | 21.1% | – | – | EC50 ([3]; cho): Not Active; EC50 ([4]; cho): Not Active |
| O=C(Nc1ccc(NC(=O)c2ccc(F)cc2Cl)c(Cl)c1)c1ccccn1 | 119% | 61.1% | 169 nM | 114 nM | fold change (FC) [5]: 6.7 |
| O=C(Nc1ccc(NC(=O)C2CCCCC2)c(Cl)c1)c1ccccn1 | 106% | 59.2% | 592 nM | 426 nM | – |
| COc1cc(NC(=O)c2cnccn2)ccc1NC(=O)c1ccccc1Cl | 112% | 74.3% | 1120 nM | 1780 nM | – |
| O=C(Nc1ccc(NC(=O)c2ccccn2)cc1Cl)c1cc(Cl)cc(Cl)c1 | 61% | 37.4% | 2340 nM | 2150 nM | – |
| O=C(Nc1ccc(NC(=O)c2ccccn2)cc1Cl)c1ccccc1 | 74.2% | 37.9% | 518 nM | 361 nM | – |
| COc1cc(NC(=O)C2CCCO2)ccc1NC(=O)c1ccccc1Cl (stereo not drawn) | 27.1% | 21.3% | > 10000 nM | – | EC50 ([4]; cho): Not Active |
| COc1cc(NC(=O)C2CCCCC2)ccc1NC(=O)c1ccccc1Cl | 43.2% | 26.9% | 1520 nM | 1120 nM | – |
| O=C(Nc1ccc(NC(=O)c2cncs2)c(Cl)c1)c1ccccn1 | 125% | 86.7% | 1730 nM | 2180 nM | – |
| O=C(Nc1ccc(NC(=O)c2cccs2)c(Cl)c1)c1ccccn1 | 93.8% | 57.8% | 1130 nM | 1040 nM | – |
| COc1cc(NC(=O)c2cscn2)ccc1NC(=O)c1ccccc1Cl | 132% | 86.8% | 753 nM | 845 nM | – |
| Cn1c(C(=O)Nc2ccc(NC(=O)c3ccccn3)cc2Cl)cc2ccccc21 | 87.1% | 49.9% | 2970 nM | 4720 nM | – |
| COc1cc(NC(=O)c2ccccn2)ccc1NC(=O)c1ccccc1Cl | 147% | 79.4% | – | – | INH (Cytochrome P450 1A2): > 30 µM; fold change (FC) [5]: 72; fraction unbound [6]: < 0.005; Cmax (Plasma [7]): 265 ng/mL; Tmax (in vivo): 60 min; AUC(0-t) [8]: 938 ng·h/mL; INH (Cytochrome P450 2C9): 14.3 µM; Cmax [9]: 69.1 ng/g; INH (Cytochrome P450 2D6): 12.8 µM; INH (Cytochrome P450 3A4): > 30 µM; AUC (Plasma [10]): 312 ng·h/g |
| COc1ccccc1C(=O)n1ccc2cc(NC(=O)c3ccccn3)ccc21 | 107% | 91.3% | 1340 nM | 1410 nM | fold change (FC) [5]: 5.9; fraction unbound [6]: < 0.005 |
| O=C(Nc1ccc2c(ccn2C(=O)c2ccc(F)cc2Cl)c1)c1ccccn1 | 104% | 71.7% | 1660 nM | 1420 nM | – |
| COc1cc(NC(=O)c2cccs2)ccc1NC(=O)c1ccccc1Cl | 96.7% | 63.4% | – | – | – |

| SMILES | Activity [1] | Activity [2] | EC50 ([3]; read-out: EC50) | EC50 ([4]; read-out: EC50) | other results |
| --- | --- | --- | --- | --- | --- |
| O=C(Nc1ccc(NC(=O)c2ccc(F)cc2F)c(Cl)c1)c1ccccn1 | 43.5% | 24.6% | 2100 nM | – | EC50 ([4]; cho): Not Active |
| COc1ccccc1C(=O)Nc1ccc(NC(=O)c2ccccn2)cc1Cl | 19% | 16.4% | – | – | EC50 ([3]; cho): Not Active; EC50 ([4]; cho): Not Active |
| COc1cc(NC(=O)c2ccco2)ccc1NC(=O)c1ccccc1Cl | 122% | 62.7% | 1010 nM | 977 nM | – |
| COc1cc(NC(=O)c2ccc(Br)o2)ccc1NC(=O)c1ccccc1Cl | 125% | 87% | 1000 nM | 1440 nM | – |
| COc1cc(NC(=O)c2ccc(-c3ccccc3)o2)ccc1NC(=O)c1ccccc1Cl | 16.3% | 16.3% | – | – | EC50 ([3]; cho): Not Active; EC50 ([4]; cho): Not Active |
| O=C(Nc1ccccc1)[C@]12C[C@H]1/C(=N\O)c1ccccc1O2 | – | – | 2820 nM | – | – |
| O=C(Nc1ccc(NC(=O)c2ccccc2Cl)c(C(F)(F)F)c1)c1ccccn1 | 102% | 69.5% | 2360 nM | 2090 nM | – |
| O=C(Nc1ccc(NC(=O)c2ccc(-c3ccccc3)o2)c(Cl)c1)c1ccccn1 | 45.6% | 24.9% | 3350 nM | – | EC50 ([4]; cho): Not Active |
| CC(C)C(=O)Nc1ccc(NC(=O)c2ccccn2)cc1Cl | 109% | 60% | 4820 nM | 4270 nM | – |
| O=C(Nc1ccc(NC(=O)c2nccs2)c(Cl)c1)c1ccccn1 | 106% | 61.5% | 533 nM | 403 nM | fold change (FC) [5]: 6 |
| O=C(Nc1ccc(NC(=O)c2ccccc2Cl)c(F)c1)c1ccccn1 | 91.4% | 59.7% | – | – | fold change (FC) [5]: 4.6 |
| COc1cc(NC(=O)c2nccs2)ccc1NC(=O)c1ccccc1Cl | 134% | 77.6% | 377 nM | 627 nM | fold change (FC) [5]: 32.2; fraction unbound [6]: < 0.005 |
| O=C(Nc1ccc(NC(=O)c2ccccc2Cl)cc1)c1ccccn1 | 49.6% | 33.6% | 2260 nM | 1610 nM | – |
| Cc1ccccc1C(=O)Nc1ccc(NC(=O)c2ccccn2)cc1Cl | 123% | 72.5% | 915 nM | 958 nM | INH (Cytochrome P450 1A2): > 10 µM; fold change (FC) [5]: 9.6; fraction unbound [6]: < 0.005; Cmax (Plasma [7]): 219.2 ng/mL; Tmax (in vivo): 30 min; AUC(0-t) [8]: 766 ng·h/mL; INH (Cytochrome P450 2C9): 14.1 µM; Cmax [9]: 59.4 ng/g; INH (Cytochrome P450 2D6): 12 µM; INH (Cytochrome P450 3A4): > 30 µM; AUC (Plasma [10]): 155.4 ng·h/g |
| O=C(Nc1ccc(NC(=O)c2ccccc2F)c(Cl)c1)c1ccccn1 | 71.6% | 34.5% | 4390 nM | 2380 nM | – |
| COc1cc(NC(=O)c2ccncn2)ccc1NC(=O)c1ccccc1Cl | 133% | 77.9% | 894 nM | 1330 nM | – |
